A short description of data set [1]: Cytotoxicity against human HeLa-P4 cells at 50 uM […] by MTS assay relative to control. The conditions noted are these: hela p4, 50 µM. Format: cell-based. In general terms: Tetrazolium dyes change colour on reduction, which living cells bring about.
In data set [2] the test system is Human immunodeficiency virus 1. Description: Antiviral activity against HIV1 LAI infected in human HeLa-P4 cells harboring a stably integrated LTR-linked LacZ reporter gene assessed as inhibition of viral replication at 50 uM preincubated with cells for 2 hrs followed by viral infection and measured after 48 hrs of compound challenge by CPRG based beta-galactosidase assay relative to control. The note with it: Human immunodeficiency virus 1, LAI, HeLaP4. In kind it is functional. Put shortly:
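Single-concentration screen: HeLa P4 cells (stably integrated LTR–LacZ reporter) infected with HIV-1 Laï and incubated 48 h with compound at 50 µM; zidovudine as positive control.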
(Reporter assays use an easily measured gene product as a stand-in for the process of interest.)

The test system of data set [3] is Human immunodeficiency virus 1. As to the kind of experiment: Antiviral activity against HIV1 LAI infected in human HeLa-P4 cells harboring a stably integrated LTR-linked LacZ reporter gene assessed as inhibition of viral replication preincubated with cells for 2 hrs followed by viral infection and measured after 48 hrs of compound challenge by CPRG based beta-galactosidase assay. Format: functional, organism-based.

Data set [4] can be described thus: Octanol/water partition coefficient, logD of the compound at pH 7.4 by shake flask method. Format: physicochemical.
The nature of data set [5]: Cmax in iv dosed mouse plasma measured after 10 mins. Set-up: route intravenous, time 10 min. In kind it is ADME, organism-based.
Data set [6] is described as follows: Metabolic stability in CD1 mouse liver microsomes assessed as half life of compound at 1 uM and measured up to 60 mins in presence of NADPH by LC-MS analysis. In kind it is ADME, Microsome.
A short description of data set [7]: Thermodynamic solubility of compound in PBS at pH 7.4 incubated for 24 hrs under shaking condition by HPLC analysis. Format: physicochemical. The note with it: read-out: Therm_solubility.
Data set [8] is described as follows: Stability in CD-1 mouse plasma assessed as parent compound remaining at 1 uM measured up to 60 mins by LC-MS/MS analysis. In kind it is ADME, cell-free. The conditions noted are these: read-out: Stabilty.
For data set [9], the system named is Human immunodeficiency virus 1. Description: Antiviral activity against HIV1 LAI infected in human MT2 cells assessed as suppression of viral replication up to 50 uM pre-incubated with cells for 2 hr before viral infection and measured after 3 days of cultivation by RT-PCR analysis. In kind it is functional, organism-based. The note with it: dose microM <=50, time 3.0 day.

Data set [10] in a line: Plasma protein binding in mouse at 1 uM incubated for 4 hrs by rapid equilibrium dialysis method. The note with it: read-out: PPB (converted). Format: ADME, cell-free. Background: In equilibrium dialysis only unbound substance equilibrates across the membrane.
Data set [11] deals with Human immunodeficiency virus 1. Description: Inhibition of recombinant HIV1 integrase mediated strand transfer activity at 0.1 to 333 uM in presence of U5A/U5B2 and [gamma-32P]ATP. The note with it: dose microM 0.1-333. Put shortly: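 HIV-1 integrase strand-transfer reaction run with increasing inhibitor concentrations from 100 nM to 333 µM, with raltegravir as positive control, and the strand-transfer efficiency was measured.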

Data set [12] concerns the target Human immunodeficiency virus type 1 reverse transcriptase (Human immunodeficiency virus 1, UniProt Q72547). As to the kind of experiment: Inhibition of wild-type recombinant HIV-1 subtype B reverse transcriptase p66/p51 heterodimer expressed in Escherichia coli using calf thymus DNA and [3H]-deoxythymidine 5'-triphophaste as substrate measured after 15 mins by liquid scintillation counting method. Summed up:
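Inhibition measured with subtype B wild-type HIV-1 RT in an in vitro susceptibility assay; nevirapine and AZT as positive controls.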

The nature of data set [13]: Cmax in po dosed mouse plasma measured after 10 mins. In kind it is ADME, organism-based. Details: route oral, time 10 min.
The mark [14] stands for this setting: Human immunodeficiency virus 1, LAI, HeLaP4, read-out: EC50.

In brackets after ≈: the same amount, converted by molar mass. Activity calls are given as the source filed them. The calls are words filed in the database; no cut-off is given here. Where only a bound is given, the exact number is not on record here.

On to `COC(=O)c1c(N)c(C#N)nn1-c1ccccc1[N+](=O)[O-]`, for which the Activity in data set [1] came out at 0%. Also, the inhibition at 50 µM in data set [2] amounted to 42%.

In the case of `COC(=O)c1c(N)c(C#N)nn1-c1cccc(C(=O)OC(C)(C)C)c1`, in data set [1], the Activity is reported as 0%. Moreover, the inhibition at 50 µM in [2] worked out at 36%.

In data set [1], `COC(=O)c1c(N)c(C#N)nn1-c1ccccc1Cl` yielded an Activity of 2.4%. Moreover, the inhibition at 50 µM in data set [2] was 30%.

`COC(=O)c1c(N)c(C#N)nn1-c1ccc(OC)cc1`: in data set [1], the Activity is 14.6%. Further, the inhibition at 50 µM in [2] was under 30%.

Molecule `C#Cc1ccccc1-n1nc(C#N)c(N)c1C(=O)OC` came in with an Activity in data set [1] of 7%. The inhibition at 50 µM in [2] is under 30%.

In data set [1], `COC(=O)c1c(N)c(C#N)nn1-c1cccc([N+](=O)[O-])c1` returned an Activity of 0%. Besides, the inhibition at 50 µM in [2] is 47%.

Turning to `COC(=O)c1c(N)c(C#N)nn1-c1ccc(Cl)cc1`, in [1], the Activity is given as over 15%. Also, in data set [2], the inhibition at 50 µM was determined as 56%.

In data set [1], `COC(=O)c1c(N)c(C#N)nn1-c1cccc(F)c1` returned an Activity of 0%. Besides, in [2], the inhibition at 50 µM is 48%.

In the case of `COC(=O)c1c(N)c(C#N)nn1-c1ccccc1C(=O)OC(C)(C)C`, in data set [1], the Activity turned out to be 2.8%. In data set [2], the inhibition at 50 µM is under 30%.

In turn, `COC(=O)c1c(N)c(C#N)nn1-c1ccccc1Br` showed an Activity in data set [1] of 4.8%. Moreover, the inhibition at 50 µM in [2] worked out at 32%.

In data set [1], `COC(=O)c1c(N)c(C#N)nn1-c1ccccc1I` gave an Activity of over 15%. The inhibition at 50 µM in [2] was under 30%.

In [1], `COC(=O)c1c(N)c(C#N)nn1-c1ccc(C(F)(F)F)cc1` displayed an Activity of 14%. In [2], the inhibition at 50 µM was under 30%.

Turning to `COC(=O)c1c(N)c(C#N)nn1-c1ccc([N+](=O)[O-])cc1`, the Activity in [1] is listed as 0%. For the same molecule, in data set [2], the inhibition at 50 µM was 43%.

`COC(=O)c1c(N)c(C#N)nn1-c1cccc(Cl)c1`: the Activity in data set [1] turned out to be 11%. Moreover, the inhibition at 50 µM in data set [2] was under 30%.

In the case of `COC(=O)c1c(N)c(C#N)nn1-c1ccccc1F`, the Activity in data set [1] worked out at 3.6%. For the same molecule, the inhibition at 50 µM in data set [2] is under 30%.

Consider `COC(=O)c1c(N)c(C#N)nn1-c1cccc(Br)c1`, for which, in data set [1], the Activity was 9%. In addition, in data set [2], the inhibition at 50 µM is 42%.

With `C[C@H](Cn1cnc2c(N)ncnc21)OCP(=O)(O)O` [TENOFOVIR ANHYDROUS], the EC50 in data set [3] (setting [14]) was 13.3 µM.

The molecule `COC(=O)c1c(N)c(C#N)nn1-c1cccc(OCc2ccccc2)c1` gave a logD in data set [4] of 3.84. The EC50 was 15.2 µM in data set [3] (setting [14]) and “Dose-dependent effect” in data set [3] (hela p4). Besides, the Cmax in [5] was found to be 241 ng/mL. Besides, the half-life at 1 µM in [6] was found to be 4.6 min. Also, in data set [7], the solubility thermodynamic at 24 h worked out at 1.03 µM (≈ 0.359 µg/mL). This molecule came in with an Activity in [1] of 11%. Also, the remaining at 1 h, 1 µM in [8] was determined as 100%. Besides, the result in data set [9] was Active. Further, in data set [2], the inhibition at 50 µM came to 65%.

As for `COC(=O)c1c(N)c(C#N)nn1-c1ccc(Br)cc1`, the Activity in [1] was over 15%. The inhibition at 50 µM in data set [2] was found to be 67%.

In data set [1], `COC(=O)c1c(N)c(C#N)nn1-c1ccccc1` gave an Activity of 7%. In addition, in data set [2], the inhibition at 50 µM is under 30%.

In the case of `COC(=O)c1c(N)c(C#N)nn1-c1ccc(C(=O)OC(C)(C)C)cc1`, the Activity in data set [1] was found to be 14%. Further, the inhibition at 50 µM in [2] is 47%.

In data set [1], `COC(=O)c1c(N)c(C#N)nn1-c1ccc(OCc2ccccc2)cc1` came in with an Activity of 3.8%. For the same molecule, the inhibition at 50 µM in data set [2] is under 30%.

`C#Cc1cccc(-n2nc(C#N)c(N)c2C(=O)OC)c1` gave an Activity in data set [1] of 14%. The inhibition at 50 µM in data set [2] is under 30%.

In turn, `COC(=O)c1c(N)c(C#N)nn1-c1ccccc1OC` displayed an Activity in data set [1] of 9.2%. Besides, the inhibition at 50 µM in data set [2] is under 30%.

`COC(=O)c1c(N)c(C#N)nn1-c1ccccc1OCc1ccccc1`: the fraction unbound at 4 h, 1 µM in [10] is 0.05. Further, in [4], the logD was found to be 3.69. The EC50 in [3] (setting [14]) was 19.4 µM; in data set [3] (hela p4) it was “Dose-dependent effect”. In addition, the inhibition entry in data set [11] is “inactive”. In addition, the results for the Cmax in [5] and in data set [13] were 238 ng/mL and 18 ng/mL, respectively. Also, the half-life at 1 µM in data set [6] is 3 min. Moreover, the IC50 in [12] is over 1000 µM. For the same molecule, in data set [7], the solubility thermodynamic at 24 h turned out to be 9.6 µM (≈ 3.34 µg/mL). Also, the Activity in [1] is 9%. In addition, the remaining at 1 h, 1 µM in data set [8] stood at 100%. In addition, the outcome in data set [9] was Active. For the same molecule, in [2], the inhibition at 50 µM is 63%.

Molecule `COC(=O)c1c(N)c(C#N)nn1-c1ccc(F)cc1` showed an Activity in [1] of 6%. For the same molecule, in data set [2], the inhibition at 50 µM was under 30%.

In turn, `COC(=O)c1c(N)c(C#N)nn1-c1cccc(OC)c1` returned an Activity in data set [1] of 6%. Also, the inhibition at 50 µM in [2] was under 30%.

In the case of `COC(=O)c1c2nc(-c3cccc(Br)c3)cc(N)c2nn1-c1cccc(OC)c1`, in [1], the Activity is given as 2%. Further, the inhibition at 50 µM in data set [2] is 54%.

For `COC(=O)c1c(N)c(C#N)nn1-c1cccc(C(F)(F)F)c1`, in [1], the Activity was over 15%. In addition, the inhibition at 50 µM in data set [2] is under 30%.

Usually inhibition stands for the change of the read-out against control, counted positive when it falls. A word on the EC50: it is the concentration that produces a half-maximal response. One may read the logD as lipophilicity at a set pH, counting ionised and neutral species. A high value points to a more lipophilic compound. What is called Cmax is the highest concentration seen after dosing. One may read the half-life as the time in which the quantity being followed falls by half. The term IC50 denotes the concentration at which inhibition is half-maximal.

Source of the values: ChEMBL document CHEMBL4699410, “Discovery, SAR study and ADME properties of methyl 4-amino-3-cyano-1-(2-benzyloxyphenyl)-1H-pyrazole-5-carboxylate as an HIV-1 replication inhibitor” (RSC Med Chem, 2020).
